Reference: publication PMC6525002 (Cancer Management and Research, 2019)
Entries after “also recorded” stand apart in the source; their conditions may differ.

What was measured:
[1] = tested on: patients with advanced NSCLC and EGFR gene mutations; assay: Phase Ib safety and toxicity; format: in vivo, human
Summary of the method: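 3+3 dose escalation (modified Fibonacci) of oral test compound, 100–650 mg flat doses twice daily for 28 days. Safety population was all patients dosed at least once. AEs were graded by NCI CTCAE v4.0. Haematology, liver and renal labs were taken predose on Days 1, 8, 15, 22 and 29, plus ECG, echocardiography and chest X-ray. MTD was defined by >1 DLT per dose level.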

[2] = tested on: other investigated kinases; conditions: in vitro; cited from earlier work

For simotinib, the Aminotransferase elevation ([1]; 100 mg twice daily, N=2) was 0 n (%), the Bilirubin elevation ([1]; 100 mg twice daily, N=2) was 0 n (%) and the Diarrhea ([1]; 100 mg twice daily, N=2) was 0 n (%). For the same substance, the Erythrocyte reduction ([1]; 100 mg twice daily, N=2) was 0 n (%), the Fatigue ([1]; 100 mg twice daily, N=2) was 2 (100) n (%) and the Neutropenia ([1]; 100 mg twice daily, N=2) was 0 n (%). For the same substance, the Pruritus ([1]; 100 mg twice daily, N=2) was 2 (100) n (%), the Rash ([1]; 100 mg twice daily, N=2) was 1 (50.0) n (%) and the Aminotransferase elevation ([1]; 200 mg twice daily, N=3) was 0 n (%). The Bilirubin elevation ([1]; 200 mg twice daily, N=3) was 2 (66.7) n (%), the Diarrhea ([1]; 200 mg twice daily, N=3) was 3 (100) n (%) and the Erythrocyte reduction ([1]; 200 mg twice daily, N=3) was 1 (33.3) n (%). For the same substance, the Fatigue ([1]; 200 mg twice daily, N=3) was 1 (33.3) n (%), the Neutropenia ([1]; 200 mg twice daily, N=3) was 3 (100) n (%) and the Pruritus ([1]; 200 mg twice daily, N=3) was 2 (66.7) n (%). The Rash ([1]; 200 mg twice daily, N=3) was 2 (66.7) n (%), the Aminotransferase elevation ([1]; 300 mg twice daily, N=3) was 1 (33.3) n (%) and the Bilirubin elevation ([1]; 300 mg twice daily, N=3) was 2 (66.7) n (%). For the same substance, the Diarrhea ([1]; 300 mg twice daily, N=3) was 3 (100) n (%), the Erythrocyte reduction ([1]; 300 mg twice daily, N=3) was 0 n (%) and the Fatigue ([1]; 300 mg twice daily, N=3) was 2 (66.7) n (%). The Neutropenia ([1]; 300 mg twice daily, N=3) was 1 (33.3) n (%), the Pruritus ([1]; 300 mg twice daily, N=3) was 1 (33.3) n (%) and the Rash ([1]; 300 mg twice daily, N=3) was 0 n (%). For the same substance, the “death during the treatment phase” value ([1]; 400 mg dose) was 1 patient, the “patients with at least 1 study drug-related AE” value ([1]; 400 mg dose group) was 86.7% and the Aminotransferase elevation ([1]; 400 mg twice daily, N=15) was 2 (13.3) n (%). The Bilirubin elevation ([1]; 400 mg twice daily, N=15) was 1 (6.7) n (%), the Diarrhea ([1]; 400 mg twice daily, N=15) was 7 (46.7) n (%) and the Erythrocyte reduction ([1]; 400 mg twice daily, N=15) was 4 (26.7) n (%). The Fatigue ([1]; 400 mg twice daily, N=15) was 2 (13.3) n (%), the Neutropenia ([1]; 400 mg twice daily, N=15) was 3 (20.0) n (%) and the Pruritus ([1]; 400 mg twice daily, N=15) was 4 (26.7) n (%). For the same substance, the Rash ([1]; 400 mg twice daily, N=15) was 2 (13.3) n (%), the “patients with at least 1 study drug-related AE” value ([1]; 500 mg dose group) was 91.7% and the “AEs of grade ≥3” value ([1]; 500 mg group) was 3 patients. For the same substance, the Aminotransferase elevation ([1]; 500 mg twice daily, N=12) was 2 (16.7) n (%), the Bilirubin elevation ([1]; 500 mg twice daily, N=12) was 2 (16.7) n (%) and the Diarrhea ([1]; 500 mg twice daily, N=12) was 7 (58.3) n (%). For the same substance, the Erythrocyte reduction ([1]; 500 mg twice daily, N=12) was 2 (16.7) n (%), the Fatigue ([1]; 500 mg twice daily, N=12) was 3 (25.0) n (%) and the Neutropenia ([1]; 500 mg twice daily, N=12) was 2 (16.7) n (%). For the same substance, the Pruritus ([1]; 500 mg twice daily, N=12) was 1 (8.3) n (%), the Rash ([1]; 500 mg twice daily, N=12) was 9 (75.0) n (%) and the Aminotransferase elevation ([1]; 650 mg twice daily, N=6) was 3 (50.0) n (%). The Bilirubin elevation ([1]; 650 mg twice daily, N=6) was 0 n (%), the Diarrhea ([1]; 650 mg twice daily, N=6) was 3 (50.0) n (%) and the Erythrocyte reduction ([1]; 650 mg twice daily, N=6) was 2 (33.3) n (%). The Fatigue ([1]; 650 mg twice daily, N=6) was 0 n (%), the Neutropenia ([1]; 650 mg twice daily, N=6) was 2 (33.3) n (%) and the Pruritus ([1]; 650 mg twice daily, N=6) was 0 n (%). The Rash ([1]; 650 mg twice daily, N=6) was 3 (50) n (%), the “patients with at least 1 study drug-related AE” value ([1]; 100, 200, 300, and 650 mg dose groups) was “all patients” and the tolerability ([1]; 100 to 650 mg twice daily) was “well tolerated”. The “dose-limiting toxicity (DLT)” value ([1]; 100 to 650 mg twice daily, 28 days) was “no dose-limiting toxicities; also recorded: No DLT was observed”, the Aminotransferase elevation ([1]; Total N=41) was 8 (19.5) n (%) and the Bilirubin elevation ([1]; Total N=41) was 7 (17.1) n (%). For the same substance, the Diarrhea ([1]; Total N=41) was 23 (56.1) n (%), the Erythrocyte reduction ([1]; Total N=41) was 9 (22.0) n (%) and the Fatigue ([1]; Total N=41) was 10 (24.4) n (%). The Neutropenia ([1]; Total N=41) was 11 (26.8) n (%), the Pruritus ([1]; Total N=41) was 10 (24.4) n (%) and the Rash ([1]; Total N=41) was 17 (41.5) n (%). The “AEs of grade ≥3, patients” value ([1]; all doses, 7 of 41 patients) was 17.1%, the “patients with at least one study drug-related AE” value ([1]; all doses, 38 of 41 patients) was 92.7% and the “patients with at least one AE” value ([1]; all doses, 39 of 41 patients) was 95.1%. For the same substance, the “anemia, frequency” value ([1]; all doses, 41 patients) was 22.0%, the “diarrhea, frequency” value ([1]; all doses, 41 patients) was 56.1% and the “fatigue, frequency” value ([1]; all doses, 41 patients) was 24.4%. The “increased level of aminotransferase, frequency” value ([1]; all doses, 41 patients) was 19.5%, the “increased level of bilirubin, frequency” value ([1]; all doses, 41 patients) was 17.1% and the “neutropenia, frequency” value ([1]; all doses, 41 patients) was 26.8%. The “pruritus, frequency” value ([1]; all doses, 41 patients) was 24.4%, the “rash, frequency” value ([1]; all doses, 41 patients) was 41.5% and the “maximum tolerated dose (MTD)” value ([1]; doses of up to 650 mg twice daily) was “not found; also recorded: not reached”. The “patients who discontinued the study” value ([1]; one patient, 500 mg) was 2.4% and the “activity on other investigated kinases” value [2] was “no significant activity”.
